Series [1] concerns the target Ephrin type-A receptor 5 (Homo sapiens) (UniProt P54756). The experiment in a line: Inhibition of recombinant human EphA5 (655 to 956 residues) at 10 uM using poly(Glu, Tyr) 4:1 as substrate measured after 40 mins in presence of [gamma33P]ATP by scintillation counting method.
Series [2] has as its target Serine/threonine-protein kinase PRP4 homolog (Homo sapiens) (UniProt Q13523). The experiment in a line: Inhibition of human PRP4 (663 to end residues) using casein as substrate measured after 40 mins in presence of [gamma33P]ATP by scintillation counting method. Put shortly: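 Kinase panel of 422 kinases screened by Eurofins KinaseProfiler at a single test-compound concentration of 10 µM.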

Series [3] can be described thus: Clearance in human liver microsomes at 1 uM in presence of NADPH by LC-MS analysis. It counts as ADME, Microsome. To be noted: read-out: CLH. In short, it runs like this: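 Compound at 1 μM with 0.5 mg/mL human liver microsomes and 1 mM NADPH; sampled at 0, 5, 15, 30 and 45 min, stopped with acetonitrile, then centrifuged.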
Series [4] has as its target Serine/threonine-protein kinase PLK3 (Homo sapiens) (UniProt Q9H4B4). The experiment in a line: Inhibition of recombinant human Plk3 (19 to 301 residues) at 10 uM using casein as substrate measured after 40 mins in presence of [gamma33P]ATP by scintillation counting method.
The target in series [5] is Serine/threonine-protein kinase PAK 1 (Homo sapiens) (UniProt Q13153). The experiment in a line: Inhibition of recombinant human PAK1 (150 to end residues) at 10 uM using RRRLSFAEPG as substrate measured after 40 mins in presence of [gamma33P]ATP by scintillation counting method.
The target in series [6] is Protein kinase C alpha type (Homo sapiens) (UniProt P17252). As to the kind of experiment: Inhibition of recombinant full-length human PKCalpha at 10 uM using histone H1 as substrate measured after 40 mins in presence of [gamma33P]ATP by scintillation counting method.
Series [7] deals with Activin receptor type-1B (Homo sapiens) (UniProt P36896). As to the kind of experiment: Inhibition of recombinant human ALK4 (150 to end residues) at 10 uM using casein as substrate measured after 40 mins in presence of [gamma33P]ATP by scintillation counting method.
The target of series [8] is Protein kinase C iota type (Homo sapiens) (UniProt P41743). As to the kind of experiment: Inhibition of recombinant full-length human PKCiota at 10 uM using ERMRPRKRQGSVRRRV as substrate measured after 40 mins in presence of [gamma33P]ATP by scintillation counting method.
The target of series [9] is MAP kinase-interacting serine/threonine-protein kinase 2 (Homo sapiens) (UniProt Q9HBH9). The experiment in a line: Inhibition of recombinant full-length human Mnk2 at 10 uM using myelin basic protein as substrate measured after 40 mins in presence of [gamma33P]ATP by scintillation counting method.
Series [10] concerns the target Serine/threonine-protein kinase Nek7 (Homo sapiens) (UniProt Q8TDX7). The experiment in a line: Inhibition of recombinant human NEK7 (2 to end residues) at 10 uM using FLAKSFGSPNRAYKK as substrate measured after 40 mins in presence of [gamma33P]ATP by scintillation counting method.
The subject of series [11] is RAF proto-oncogene serine/threonine-protein kinase (Homo sapiens), P04049 [Y340D,Y341D]. As to the kind of experiment: Inhibition of recombinant human c-RAF Y340D/Y341D mutant (360 to end residues) at 10 uM using inactive MEK1 as substrate measured after 40 mins in presence of [gamma33P]ATP by scintillation counting method.
Series [12] addresses Nucleosome-remodeling factor subunit BPTF (Homo sapiens, UniProt Q12830). As to the kind of experiment: Binding affinity to human N-terminal His-tagged FALZ assessed as change in melting temperature at 10 uM by SYPRO orange dye-based fluorescence assay. In short, it runs like this: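 Thermal shift with His-tagged human bromodomain at 2 μM final in 10 mM HEPES pH 7.5, 500 mM NaCl. Compound at 10 μM final with 0.1% DMSO; SYPRO Orange at 1:1000. Equilibrated 3 min at 25 °C, then heated from 25 to 95 °C at 1 °C/min. Melting temperature shift taken from fluorescence; at least duplicate.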

Series [13] addresses Beta-adrenergic receptor kinase 1 (Homo sapiens) (UniProt P25098). As to the kind of experiment: Inhibition of recombinant full-length human GRK2 at 10 uM using casein as substrate measured after 40 mins in presence of [gamma33P]ATP by scintillation counting method.
Series [14] addresses Serine/threonine-protein kinase SBK1 (Homo sapiens) (UniProt Q52WX2). The experiment in a line: Inhibition of recombinant full-length human SBK1 at 10 uM using KKLRRTLSVA as substrate measured after 120 mins in presence of [gamma33P]ATP by scintillation counting method.
For series [15], the target named is Serine/threonine-protein kinase ULK1 (Homo sapiens) (UniProt O75385). The experiment in a line: Inhibition of human ULK1 (1 to 314 residues) using casein as substrate measured after 40 mins in presence of [gamma33P]ATP by scintillation counting method.
Series [16] deals with Mitogen-activated protein kinase kinase kinase kinase 1 (Homo sapiens) (UniProt Q92918). As to the kind of experiment: Inhibition of recombinant human HPK1 (1 to 346 residues) at 10 uM using myelin basic protein as substrate measured after 40 mins in presence of [gamma33P]ATP by scintillation counting method.
Series [17] has as its target Receptor tyrosine-protein kinase erbB-4 (Homo sapiens) (UniProt Q15303). As to the kind of experiment: Inhibition of recombinant human ErbB4 (706 to 991 residues) at 10 uM using poly (Glu, Tyr) 4:1 as substrate measured after 40 mins in presence of [gamma33P]ATP by scintillation counting method.
The target in series [18] is Transcription initiation factor TFIID subunit 1 (Homo sapiens) (UniProt P21675). The experiment in a line: Binding affinity to human partial length TAF1 bromodomain 2 (D1521 to D1656 residues) expressed in bacterial expression system at 1 uM by BROMOscan assay. In short, it runs like this: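 BROMOscan bromodomain cross-screen run by an outside service, compound at 1 µM against 32 recombinant bromodomains. Binding given as percent of control.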

The nature of series [19]: AUC (0 to infinity) in Sprague-Dawley rat at 10 mg/kg, po administered via gavage by LC-MS/MS analysis. Type of series: ADME, organism-based. Details: dose 10 mg/kg, route oral, time infinity. To be noted: in vivo. In short, it runs like this:
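Serial jugular blood samples taken at designated times and spun to plasma at 4 ℃. Plasma mixed with acetonitrile holding internal standard, then LC-MS/MS. Parameters from noncompartmental fitting.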

Series [20] addresses G protein-coupled receptor kinase 3 (Homo sapiens) (UniProt P35626). As to the kind of experiment: Inhibition of recombinant full-length human GRK3 at 10 uM using casein as substrate measured after 40 mins in presence of [gamma33P]ATP by scintillation counting method.
A further series is filed under the species Homo sapiens. As to the kind of experiment: Inhibition of recombinant full-length human JNK2alpha2 S51N mutant at 10 uM using ATF2 as substrate measured after 40 mins in presence of [gamma33P]ATP by scintillation counting method.
In series [21] the target is Tyrosine-protein kinase SYK (Homo sapiens) (UniProt P43405). The experiment in a line: Inhibition of recombinant full-length human Syk at 10 uM using poly(Glu, Tyr) 4:1 as substrate measured after 120 mins in presence of [gamma33P]ATP by scintillation counting method.

SMILES strings stand for the structures. Calls of active or inactive are those of the source. The calls are words filed in the database; no cut-off is given here.

Chain of Receptor tyrosine-protein kinase erbB-4 (Homo sapiens) (Q15303 whole entry, the tested form may be a part): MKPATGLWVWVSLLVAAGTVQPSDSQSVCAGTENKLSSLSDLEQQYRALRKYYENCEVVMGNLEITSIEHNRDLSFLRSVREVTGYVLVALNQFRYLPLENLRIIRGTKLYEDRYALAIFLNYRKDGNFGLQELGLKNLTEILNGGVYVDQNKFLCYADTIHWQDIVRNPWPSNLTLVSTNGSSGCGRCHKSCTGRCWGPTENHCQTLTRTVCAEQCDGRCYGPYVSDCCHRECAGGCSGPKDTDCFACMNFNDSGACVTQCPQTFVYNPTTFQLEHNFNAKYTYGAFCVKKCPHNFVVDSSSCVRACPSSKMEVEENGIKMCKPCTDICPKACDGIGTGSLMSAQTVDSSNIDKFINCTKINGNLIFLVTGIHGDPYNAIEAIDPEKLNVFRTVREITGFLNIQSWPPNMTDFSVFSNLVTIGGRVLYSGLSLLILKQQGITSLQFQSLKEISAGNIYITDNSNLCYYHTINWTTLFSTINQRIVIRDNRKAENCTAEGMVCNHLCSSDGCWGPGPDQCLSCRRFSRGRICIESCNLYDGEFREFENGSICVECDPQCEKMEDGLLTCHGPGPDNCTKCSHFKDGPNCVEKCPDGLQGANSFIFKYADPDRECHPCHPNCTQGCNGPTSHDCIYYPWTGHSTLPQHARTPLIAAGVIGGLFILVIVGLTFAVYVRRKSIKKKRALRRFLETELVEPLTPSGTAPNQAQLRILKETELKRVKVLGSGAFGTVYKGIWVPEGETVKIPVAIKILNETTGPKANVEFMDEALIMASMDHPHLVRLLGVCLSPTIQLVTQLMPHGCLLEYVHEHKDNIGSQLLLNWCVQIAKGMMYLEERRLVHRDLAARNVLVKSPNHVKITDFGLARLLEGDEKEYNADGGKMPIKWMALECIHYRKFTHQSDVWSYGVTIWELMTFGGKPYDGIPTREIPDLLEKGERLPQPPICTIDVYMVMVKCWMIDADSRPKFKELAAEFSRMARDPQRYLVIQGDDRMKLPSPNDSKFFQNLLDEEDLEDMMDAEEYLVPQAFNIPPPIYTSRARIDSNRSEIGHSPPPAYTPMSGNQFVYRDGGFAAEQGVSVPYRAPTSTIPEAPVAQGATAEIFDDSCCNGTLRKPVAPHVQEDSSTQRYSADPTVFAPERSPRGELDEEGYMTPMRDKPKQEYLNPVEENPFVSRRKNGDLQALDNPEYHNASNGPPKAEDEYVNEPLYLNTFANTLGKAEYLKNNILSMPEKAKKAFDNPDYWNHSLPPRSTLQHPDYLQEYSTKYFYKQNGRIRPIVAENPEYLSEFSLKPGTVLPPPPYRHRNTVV
Chain of Serine/threonine-protein kinase PLK3 (Homo sapiens) (Q9H4B4 whole entry, looked up, the tested form may be a part): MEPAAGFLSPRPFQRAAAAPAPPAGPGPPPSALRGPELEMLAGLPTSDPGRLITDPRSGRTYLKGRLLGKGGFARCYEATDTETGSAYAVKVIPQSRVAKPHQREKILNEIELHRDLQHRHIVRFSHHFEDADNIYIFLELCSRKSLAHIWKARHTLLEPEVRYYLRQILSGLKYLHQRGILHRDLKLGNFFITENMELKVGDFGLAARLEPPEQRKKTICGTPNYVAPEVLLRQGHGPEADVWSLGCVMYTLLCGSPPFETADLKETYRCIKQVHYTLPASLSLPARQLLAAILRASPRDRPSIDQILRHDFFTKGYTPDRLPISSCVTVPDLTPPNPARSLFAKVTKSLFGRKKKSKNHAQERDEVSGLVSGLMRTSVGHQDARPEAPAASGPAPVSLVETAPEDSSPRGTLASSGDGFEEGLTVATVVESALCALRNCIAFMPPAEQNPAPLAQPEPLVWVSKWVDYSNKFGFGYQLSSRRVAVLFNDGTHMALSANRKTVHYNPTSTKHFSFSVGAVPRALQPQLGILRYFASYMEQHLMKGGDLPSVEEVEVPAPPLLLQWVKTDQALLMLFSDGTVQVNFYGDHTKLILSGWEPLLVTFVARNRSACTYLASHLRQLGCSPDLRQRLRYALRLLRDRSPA
Chain of Serine/threonine-protein kinase PAK 1 (Homo sapiens) (Q13153 whole entry): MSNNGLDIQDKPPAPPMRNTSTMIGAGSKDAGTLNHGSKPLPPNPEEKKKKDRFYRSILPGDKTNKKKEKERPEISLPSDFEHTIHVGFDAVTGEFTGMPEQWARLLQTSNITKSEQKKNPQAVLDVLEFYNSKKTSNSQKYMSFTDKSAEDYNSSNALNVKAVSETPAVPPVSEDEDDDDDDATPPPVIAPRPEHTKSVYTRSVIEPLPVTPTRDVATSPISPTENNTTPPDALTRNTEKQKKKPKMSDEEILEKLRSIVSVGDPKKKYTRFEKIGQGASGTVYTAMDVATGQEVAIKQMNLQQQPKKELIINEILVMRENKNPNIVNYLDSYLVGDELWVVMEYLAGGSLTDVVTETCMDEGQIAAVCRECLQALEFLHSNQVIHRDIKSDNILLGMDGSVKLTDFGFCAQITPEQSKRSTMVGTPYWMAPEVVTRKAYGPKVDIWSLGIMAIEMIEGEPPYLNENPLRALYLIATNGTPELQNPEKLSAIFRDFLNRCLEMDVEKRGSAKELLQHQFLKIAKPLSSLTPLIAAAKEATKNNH
Chain of Serine/threonine-protein kinase Nek7 (Homo sapiens) (Q8TDX7 whole entry, looked up): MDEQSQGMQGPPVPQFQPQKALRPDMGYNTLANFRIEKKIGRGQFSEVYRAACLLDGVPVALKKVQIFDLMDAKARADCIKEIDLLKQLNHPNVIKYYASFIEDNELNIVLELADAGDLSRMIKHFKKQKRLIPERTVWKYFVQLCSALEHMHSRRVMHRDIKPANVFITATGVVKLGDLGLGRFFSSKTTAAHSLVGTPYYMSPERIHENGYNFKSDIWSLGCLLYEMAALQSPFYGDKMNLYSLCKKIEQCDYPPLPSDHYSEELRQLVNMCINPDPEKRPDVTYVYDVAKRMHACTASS
Chain of Mitogen-activated protein kinase kinase kinase kinase 1 (Homo sapiens) (Q92918 whole entry, looked up, the tested form may be a part): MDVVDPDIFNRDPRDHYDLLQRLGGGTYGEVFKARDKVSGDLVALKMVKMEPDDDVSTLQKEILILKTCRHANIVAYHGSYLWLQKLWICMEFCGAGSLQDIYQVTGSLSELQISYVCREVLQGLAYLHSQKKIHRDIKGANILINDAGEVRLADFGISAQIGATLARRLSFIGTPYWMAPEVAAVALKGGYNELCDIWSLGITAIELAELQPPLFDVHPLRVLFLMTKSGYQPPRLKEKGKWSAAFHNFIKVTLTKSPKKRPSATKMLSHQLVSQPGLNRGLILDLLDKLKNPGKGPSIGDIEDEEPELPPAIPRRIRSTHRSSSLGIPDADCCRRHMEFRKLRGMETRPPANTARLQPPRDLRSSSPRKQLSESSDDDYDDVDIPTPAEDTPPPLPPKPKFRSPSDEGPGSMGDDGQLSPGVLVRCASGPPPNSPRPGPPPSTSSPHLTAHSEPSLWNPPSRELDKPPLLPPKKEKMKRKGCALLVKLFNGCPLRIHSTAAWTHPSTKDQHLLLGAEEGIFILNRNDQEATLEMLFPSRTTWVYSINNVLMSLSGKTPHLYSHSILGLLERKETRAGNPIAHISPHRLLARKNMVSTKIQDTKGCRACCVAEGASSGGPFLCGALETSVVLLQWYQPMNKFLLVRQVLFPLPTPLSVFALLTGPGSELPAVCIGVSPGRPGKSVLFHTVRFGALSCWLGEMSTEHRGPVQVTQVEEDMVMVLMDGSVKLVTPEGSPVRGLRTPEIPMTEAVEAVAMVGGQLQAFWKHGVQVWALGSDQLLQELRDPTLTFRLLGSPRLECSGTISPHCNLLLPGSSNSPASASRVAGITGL
Chain of Activin receptor type-1B (Homo sapiens) (P36896 whole entry): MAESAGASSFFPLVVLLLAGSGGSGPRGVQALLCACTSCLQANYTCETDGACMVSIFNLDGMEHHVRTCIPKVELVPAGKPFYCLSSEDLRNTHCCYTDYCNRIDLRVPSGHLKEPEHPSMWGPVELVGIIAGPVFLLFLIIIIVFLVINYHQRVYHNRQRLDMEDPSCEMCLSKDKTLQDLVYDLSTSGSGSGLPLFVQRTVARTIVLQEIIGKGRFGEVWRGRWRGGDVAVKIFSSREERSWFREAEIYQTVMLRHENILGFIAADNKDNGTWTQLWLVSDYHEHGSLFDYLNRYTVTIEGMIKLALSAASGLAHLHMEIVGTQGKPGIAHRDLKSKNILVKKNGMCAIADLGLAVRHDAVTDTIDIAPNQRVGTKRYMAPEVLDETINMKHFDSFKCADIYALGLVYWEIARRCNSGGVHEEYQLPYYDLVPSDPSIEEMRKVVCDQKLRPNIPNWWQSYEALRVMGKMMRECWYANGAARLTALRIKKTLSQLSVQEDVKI

With `CN1C[C@H](Nc2nc3cc[nH]c3c(=O)n2C)C[C@H](c2ccc3c(c2)OCCO3)C1`, the inhibition entry in [1], in series [2], in [4], in series [5], in series [6] and in series [7] was “inactive” in each case. Also, the inhibition result in series [8], in [9], in series [10], in [11], in series [13] and in [14] was “inactive” in each case. Further, the inhibition entry (in series [15]; in [16]; in series [17]; in [20]; in the series filed under Homo sapiens; in [21]) was “inactive” throughout. Also, the CLint scaled at 1 µM in series [3] came out at 45 mL/min/kg. Also, the ΔTm in series [12] turned out to be 5.3 °C. The result in series [18] was inactive. Further, the AUC(0-inf) in [19] worked out at 2490 ng·h/mL.
